Measured values from publication PMC12304097 (Scientific Reports, 2025).

Legend:
NEP = conditions: cited from earlier work
NEP2 = conditions: cited from earlier work
[1] = biological target: T1, NEP2 (recombinant soluble extracellular domain) (Homo sapiens, UniProt Q495T6); test: Inhibition of NEP2-mediated NP cleavage; type: biochemical; conditions: inhibitor 50 µM, NEP2 113 nM
T1 sequence (Q495T6 74-779): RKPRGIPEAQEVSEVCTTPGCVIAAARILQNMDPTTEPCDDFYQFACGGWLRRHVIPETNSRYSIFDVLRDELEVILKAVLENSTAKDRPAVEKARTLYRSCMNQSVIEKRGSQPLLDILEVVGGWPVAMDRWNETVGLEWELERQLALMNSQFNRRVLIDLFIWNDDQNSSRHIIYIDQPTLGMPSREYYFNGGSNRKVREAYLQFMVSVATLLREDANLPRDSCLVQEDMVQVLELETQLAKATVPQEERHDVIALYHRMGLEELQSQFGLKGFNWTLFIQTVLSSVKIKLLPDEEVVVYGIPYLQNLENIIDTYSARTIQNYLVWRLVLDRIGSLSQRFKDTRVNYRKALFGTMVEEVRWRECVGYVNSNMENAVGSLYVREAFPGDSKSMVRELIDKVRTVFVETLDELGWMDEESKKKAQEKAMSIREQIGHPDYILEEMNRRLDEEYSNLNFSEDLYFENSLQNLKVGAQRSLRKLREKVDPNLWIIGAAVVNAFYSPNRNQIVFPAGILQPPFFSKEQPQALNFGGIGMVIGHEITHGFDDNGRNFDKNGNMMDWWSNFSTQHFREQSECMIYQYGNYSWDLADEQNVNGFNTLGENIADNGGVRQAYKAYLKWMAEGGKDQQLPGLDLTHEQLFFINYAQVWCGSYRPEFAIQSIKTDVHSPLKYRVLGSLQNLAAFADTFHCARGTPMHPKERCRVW

[2] = biological target: T2, NEP (recombinant soluble extracellular domain) (Homo sapiens, UniProt P08473); test: Inhibition of NEP-mediated NP cleavage; type: biochemical; conditions: inhibitor 50 µM, NEP 9.4 nM
T2 sequence (P08473 56-750): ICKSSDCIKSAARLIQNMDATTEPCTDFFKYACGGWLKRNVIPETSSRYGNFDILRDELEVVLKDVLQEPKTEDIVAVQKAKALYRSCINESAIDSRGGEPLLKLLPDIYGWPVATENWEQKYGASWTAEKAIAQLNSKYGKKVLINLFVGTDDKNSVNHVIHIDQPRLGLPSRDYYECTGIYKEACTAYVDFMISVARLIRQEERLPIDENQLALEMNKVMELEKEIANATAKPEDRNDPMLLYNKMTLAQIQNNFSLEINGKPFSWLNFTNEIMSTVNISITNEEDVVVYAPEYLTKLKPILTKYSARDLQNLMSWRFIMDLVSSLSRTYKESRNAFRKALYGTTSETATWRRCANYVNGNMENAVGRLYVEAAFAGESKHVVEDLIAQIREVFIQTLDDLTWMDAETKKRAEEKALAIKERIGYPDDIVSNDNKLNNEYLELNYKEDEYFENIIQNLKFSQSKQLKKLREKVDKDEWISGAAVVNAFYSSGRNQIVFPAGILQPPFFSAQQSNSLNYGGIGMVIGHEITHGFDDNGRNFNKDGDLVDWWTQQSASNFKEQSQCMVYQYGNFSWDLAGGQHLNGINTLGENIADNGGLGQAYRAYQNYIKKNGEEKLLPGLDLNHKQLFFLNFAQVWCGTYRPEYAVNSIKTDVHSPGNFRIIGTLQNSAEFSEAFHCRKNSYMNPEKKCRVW

cGMP = conditions: canine model of renin-angiotensin-aldosterone system; cited from earlier work
[3] = biological target: T1, NEP2 (recombinant soluble extracellular domain); test: In vitro NP cleavage by NEP2, read by intact-ring s-IA; type: in vitro ADME; conditions: sentence says the same is true for NEP2
Outline: (§1)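 Ni-NTA-purified His-tagged soluble human ectodomains were used: NEP (aa 56–750, Expi293F) at 9.4 nM and NEP2 (aa 74–779, ExpiCHO-S) at 113 nM. Doses were activity-matched on a fluorogenic substrate. […] Reactions were stopped with EDTA buffer and read by Eu-chelate intact-ring ANP or BNP sandwich immunoassay, relative to enzyme-free sample.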

[4] = biological target: T2, NEP (recombinant soluble extracellular domain); test: In vitro NP cleavage by NEP, read by intact-ring s-IA; type: in vitro ADME
Outline: as §1

[5] = peptide 1.45 µM, intact-ring s-IA, P < 0.005

CC(C)C[C@H](NP(=O)(O)O[C@@H]1O[C@@H](C)[C@H](O)[C@@H](O)[C@H]1O)C(=O)N[C@@H](Cc1c[nH]c2ccccc12)C(=O)O [phosphoramidon]
Inhibition of NEP (NEP): sensitive | Inhibition of NEP2 (NEP2): sensitive | Effect of inhibitor on neo5-epitope formation during BNP proteolysis by NEP2 ([1]; BNP 1.45 µM, neo5 s-IA): inhibited | Effect of inhibitor on ANP and BNP proteolysis by NEP2 [1, 5]: inhibited | Effect of inhibitor on neo5-epitope formation during BNP proteolysis by NEP ([2]; BNP 1.45 µM, neo5 s-IA): inhibited | Effect of inhibitor on ANP and BNP proteolysis by NEP [2, 5]: inhibited

C[C@H](C[C@@H](Cc1ccc(-c2ccccc2)cc1)NC(=O)CCC(=O)O)C(=O)O [sacubitrilat]
Circulating cGMP levels (cGMP): increased

O=C(O)CNC(=O)C(CS)Cc1ccccc1 (centres unmarked) [thiorphan]
Affinity towards NEP2, fold lower than towards NEP (NEP2): 30 times | Inhibition of NEP2 (NEP2): less potently

ANP: Synthetic ANP, 28 aa, aar 124–151 of UniProt P01160, Bachem
Susceptibility to proteolysis by NEP2 relative to BNP [3]: more susceptible to proteolysis | Susceptibility to proteolysis by NEP relative to BNP [4]: more susceptible to proteolysis
